The list is not random: actives were taken first. Their share in the collection is about 12%.
Lmaj promast = Leishmania major promastigote growth inhibition; Leishmania major promastigotes, resazurin fluorescence viability; inhibition, % at 10 µM; 200,000 tested, 9% active; in the data active = inhibition above about 50%;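 also: promastigotes grown with compound for 44 hours at 28 °C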
Diaph act CS = activates diaphorase or chemically reduces, flagging diaphorase assay artifacts | Diaphorase/resazurin coupled assay, resorufin fluorescence, 16 min; active compounds read high; 1 = vehicle wells, 0 = NADH-free wells | activation factor at 20 µM | 190,000 tested, 0.005% active | AID 1229;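 active = diaphorase activity raised at least twofold by the compound at 20 µM; inactive = activation factor below 2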
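Test system: Clostridium kluyveri diaphorase, purified enzyme; input: enzyme 0.07 U/mL final; buffer or medium: 50 mM HEPES pH 7.4 with 4.542 mM MgCl2, 0.005% Tween 20; also added: 0.114 mM NADH and 0.1 mM resazurin, final amounts; schedule: 16 min enzyme reaction, ambient temperature; technique: fluorescence of resorufin, 544 nm excitation, 590 nm emission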
ROMK mod = modulators of human ROMK potassium channel. AID 1918. B-score at 10 µM. 130,000 tested, 2% active. P48048. Tet-inducible ROMK, thallium flux fluorescence; actives lie on both sides;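 active = signal ratio slope over the read window, or its plate-corrected B-score, at least 3 SD from the plate mean, either direction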;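 also: B-score of the F/F0 ratio slope over 7 to 12 s after thallium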
Diaphorase inh = counter-screen for diaphorase-based assays: diaphorase inhibitors and chemical oxidizers; diaphorase resazurin-to-resorufin fluorescence, NADH, 16 min; bacterial (C. kluyveri) enzyme, not human; inhibition, % at 20 µM; 190,000 tested, 0.69% active; AID 1217;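 active = primary screen inhibition at 20 µM above a set limit, cut at about 50% in these data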;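 also: plate controls were DMSO with full reaction for no effect and wells lacking NADH for full effect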
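Test system: diaphorase enzyme from Clostridium kluyveri; amount: diaphorase at 0.14 U/mL in enzyme working solution; detection: fluorescence of resorufin formed from resazurin, Ex 544/Em 590 nm; times: reaction incubation of 16 min at room temperature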
WT yeast gro inh = growth inhibition of WT yeast, mitochondrial fusion screen | inhibition, % at 10 µM | mitochondrial fusion phenotypic screen, WT strain | AID 1362 | 190,000 tested, 2.1% active; in the data active = inhibition above about 58%; tested in S. cerevisiae
KCC2 mod = modulates chloride dependent transport by human KCC2; Q9H2X9; B-score of Tl+ flux slope (higher = more flux/activation; lower = inhibition) at 10 µM; 190,000 tested, 2.2% active; KCC2 cells, thallium flux FluoZin-2 fluorescence;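 active = thallium flux slope and its plate-corrected score both differing from the plate sample mean at a set confidence after two filtering rounds, in either direction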;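 also: slope of fluorescence scaled to starting intensity during 10 to 20 s after thallium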
Starred values were filed as active, the others as inactive.

CC(C)OC(=O)c1c(-c2ccc(C(C)C)cc2)csc1NC(=O)C1CCCO1 (configuration not stated) was read as Lmaj promast 24, Diaph act CS 0.7, ROMK mod 0.025, Diaphorase inh 28, WT yeast gro inh 70* and KCC2 mod -0.14.
Cc1ccc(S(=O)(=O)NCC(=O)N(CC(=O)NC2CCCCC2)CC2CCCO2)cc1 (configuration not stated) was read as Lmaj promast -6, Diaph act CS 0.9, ROMK mod -1, Diaphorase inh 7 and WT yeast gro inh 6.
Cc1ccc(C(C(=O)NC(C)(C)C)N(CC2CCCO2)C(=O)Cn2nnc(-c3ccc(C)o3)n2)cc1 (configuration not stated) was read as Lmaj promast 54*, Diaph act CS 0.8, Diaphorase inh 16, WT yeast gro inh 3 and KCC2 mod -0.56.
Screening CCOC(=O)CNC(=O)N1CCCC(C(=O)c2ccc3c(c2)OCO3)C1 (configuration not stated) returned Lmaj promast -4, ROMK mod 0.2, WT yeast gro inh 2 and KCC2 mod 0.084.
`CC(C)(C)C1(O)CC(C(F)(F)F)=NN1C(=O)Cc1ccc([N+](=O)[O-])cc1` (configuration not stated) gave Lmaj promast 2, Diaph act CS 1, ROMK mod -0.53, Diaphorase inh 2, WT yeast gro inh 12 and KCC2 mod 0.45.
`CCc1ccc(C2NC(=S)NC3=C2C(=O)N(c2ccccc2OC)C(c2ccc(CC)cc2)N3)cc1` (configuration not stated) gave Lmaj promast 9, Diaph act CS 0.8, ROMK mod 0.51, Diaphorase inh 15, WT yeast gro inh 5 and KCC2 mod -0.21.
For Cc1noc(C)c1COc1ccc(C(=O)Nc2cccnc2)cc1 the results were Lmaj promast -2, Diaph act CS 1.1, ROMK mod 0.13, Diaphorase inh -8, WT yeast gro inh -3 and KCC2 mod -0.44.
`Cc1ccc(C(=O)Nc2ccc(CN3CCCCC3)cc2)c(C)c1` gave Lmaj promast 74*, Diaph act CS 0.9, ROMK mod -0.53, Diaphorase inh 7, WT yeast gro inh 10 and KCC2 mod -0.23.
Cc1cc(C)cc(Nc2nc(-c3ccc(S(=O)(=O)N4CCCC4)cc3)cs2)c1 was read as Lmaj promast 99*, Diaph act CS 0.8, ROMK mod 1.5, Diaphorase inh 18, WT yeast gro inh 7 and KCC2 mod 0.08.
c1ccc(SCCCCNC2CCCC2)cc1 was read as Lmaj promast 87*, Diaph act CS 1, Diaphorase inh -4, WT yeast gro inh 21 and KCC2 mod 0.61.
For CCOc1cc(/C=C2/SC(=S)NC2=O)ccc1OC(=O)c1ccco1 the results were Lmaj promast 3, Diaph act CS 1, ROMK mod -1.5, Diaphorase inh 0, WT yeast gro inh 79* and KCC2 mod 1.4.
`CCOC(=O)c1c(-c2ccc(OC)cc2)cn2ccccc12` gave Lmaj promast -1, Diaph act CS 1, ROMK mod -0.023, Diaphorase inh -4, WT yeast gro inh 10 and KCC2 mod 1.6.
CCOC(=O)C1=C(c2cccc(Oc3ccccc3)c2)NC(=S)NC1C (configuration not stated) was read as Lmaj promast 43, Diaph act CS 0.9, ROMK mod -1.7, Diaphorase inh 6, WT yeast gro inh 64* and KCC2 mod -0.82.
For CN(C[C@@H](CC1CCCCC1)N(C[C@H](Cc1ccccc1)N(CCc1ccccc1)N=O)N=O)N=O the results were Lmaj promast 7, Diaph act CS 0.8, Diaphorase inh 25, WT yeast gro inh 17 and KCC2 mod 2.2.
Screening Cc1ccc(S(=O)(=O)N(Cc2ccc(Cl)cc2)c2ccccc2C(=O)NCc2ccco2)cc1 returned Lmaj promast 58*, Diaph act CS 0.8, Diaphorase inh 24, WT yeast gro inh 43 and KCC2 mod -0.67.
For CC(C)c1ccc(NC(=S)NCCc2c[nH]c3ccccc23)cc1 the results were Lmaj promast 43, Diaph act CS 0.7, Diaphorase inh 29, WT yeast gro inh 67* and KCC2 mod -1.5.
Screening Cc1cc(N2CCN(C)CC2)nc2ccc(NC(=S)N3CCCCC3)cc12 returned Lmaj promast 33, Diaph act CS 1.3, ROMK mod 0.11, Diaphorase inh -33, WT yeast gro inh 28 and KCC2 mod 0.011.
COc1ccc(Oc2ncc(CN3CCN(c4ccccc4)CC3)s2)cc1 was read as Lmaj promast -1, Diaph act CS 0.8, ROMK mod -0.73, Diaphorase inh 20, WT yeast gro inh 28 and KCC2 mod -0.18.
For C=CCNC(=O)NC(=O)COC(=O)c1nc2nccc(C)n2n1 the results were Lmaj promast -2, Diaph act CS 0.8, ROMK mod 0.69, Diaphorase inh 23, WT yeast gro inh -9 and KCC2 mod 0.17.
Fc1ccc2c(Cl)c(-c3nnc(-c4cccs4)o3)sc2c1 was read as Lmaj promast -8, Diaph act CS 1.1, Diaphorase inh -14, WT yeast gro inh 2 and KCC2 mod 0.31.
`N#Cc1nc(-c2ccccc2)oc1NCCCn1ccnc1` gave Lmaj promast -3, Diaph act CS 1, ROMK mod -0.045, Diaphorase inh 4, WT yeast gro inh 1 and KCC2 mod -0.032.
Screening Cc1cc(C(=O)NCCCn2ccnc2)sc1-c1ccccc1 returned Lmaj promast 99*, Diaph act CS 1, Diaphorase inh -5, WT yeast gro inh 14 and KCC2 mod 0.38.
CCOc1cc(CNCCO)cc(Br)c1OCc1ccccc1 was read as Lmaj promast 75*, Diaph act CS 0.9, ROMK mod -0.64, Diaphorase inh 12, WT yeast gro inh 17 and KCC2 mod 0.61.
For O=C(Nc1nnc(SCc2ccc(F)cc2)s1)C1CC(=O)N(Cc2ccccc2)C1 (configuration not stated) the results were Lmaj promast 54*, Diaph act CS 0.8, ROMK mod -0.39, Diaphorase inh 15, WT yeast gro inh -17 and KCC2 mod -1.8.
`COC(=O)c1ccc(CN2CCN(C3CCCC3)C(CCO)C2)cc1` (configuration not stated) gave Lmaj promast 56*, Diaph act CS 0.9, Diaphorase inh 5 and WT yeast gro inh -6.
CCCCCCNCc1ccc(Br)cc1 was read as Lmaj promast 86*, Diaph act CS 0.9, Diaphorase inh 8, WT yeast gro inh 2 and KCC2 mod 0.0026.
C[C@H](NC(=O)c1ccc(Cl)cc1)C(=O)NCCc1ccc(S(N)(=O)=O)cc1 was read as Lmaj promast -9, Diaph act CS 1, ROMK mod 0.34, Diaphorase inh 4, WT yeast gro inh 0 and KCC2 mod 1.1.
